In PubChem BioAssay AID651936 (NMMLSC, 2012) one finds normalized fluorogen binding data, which are given here for 11 compounds.

This experiment has as its system AM2.2-beta2AR cells, FAP fluorogen binding after washes, flow cytometry. Nature of the experiment: reversibility of FAP fluorogen binding blockade, mechanism study for beta2AR internalization ligand project, AM2.2-beta2AR cells, powder sets 3 and 4 (AID 651936). The gist of the method: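 Material: AM2.2-beta2AR cell line; medium: serum-free RPMI, 1% FBS RPMI wash medium; also added: TO1-2p at 150 nM final, added to cell aliquots; incubation: compound exposure 90 min, 37 °C; technique: flow cytometry of TO1-2p-labelled cell aliquots; read-out basis: TO1-2p binding versus number of washes; benchmarks: DMSO-only treated cells as negative control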

On to `CCOC(=O)N1CCN(C(=O)CN(C)S(=O)(=O)c2ccc(Cl)cc2)CC1`, for which the normalized fluorogen binding (at 10 µM (top of the series)) is 0.122.
For `O=C(Nc1ccc(S(=O)(=O)N2CCCCC2c2cccnc2)cc1)c1c(F)cccc1F` (configuration not stated), the normalized fluorogen binding (at 2 µM (top of the series)) is 0.232.
Consider `Cc1ccc(S(=O)(=O)N2CCCCC2C(=O)N2CCN(c3ccc(C(F)(F)F)cn3)CC2)cc1` (configuration not stated), for which, under “at 100 µM (top of the series)”, the normalized fluorogen binding is 0.154.
Turning to `CC(=O)Nc1ccc(S(=O)(=O)N2CCCCC2c2cccnc2)cc1` (configuration not stated), the normalized fluorogen binding was 0.147 (at 1.4 µM (top of the series)) and 0.642 (at 60 µM (top of the series)).
For `CN(CC(=O)N1CCN(c2ccccn2)CC1)S(=O)(=O)c1ccccc1`, the normalized fluorogen binding (at 0.85 µM (top of the series)) was 0.218.
As to `CN(CC(=O)N1CCN(c2ccccn2)CC1)S(=O)(=O)c1ccc(Cl)cc1`, the normalized fluorogen binding (at 0.2 µM (top of the series)) is 0.143.
Turning to `CN(CC(=O)N1CCN(c2cccc(C(F)(F)F)c2)CC1)S(=O)(=O)c1ccc(F)cc1`, the normalized fluorogen binding (at 60 µM (top of the series)) was 0.233.
As for `CCCCC(=O)Nc1ccc(S(=O)(=O)N2CCCCC2c2cccnc2)cc1` (configuration not stated), the normalized fluorogen binding (at 0.3 µM (top of the series)) was 0.181.
With `CC(C)n1nnc2cc(S(=O)(=O)N(C)CC(=O)N3CCN(c4ccccn4)CC3)ccc21`, the normalized fluorogen binding (at 60 µM (top of the series)) was 0.257.
In the case of `CN(CC(=O)N1CCN(c2ccccn2)CC1)S(=O)(=O)c1ccc(Br)cc1`, the normalized fluorogen binding (at 0.2 µM (top of the series)) is 0.145.
As for `Cc1ccc(S(=O)(=O)N(C)CC(=O)N2CCN(c3ccccn3)CC2)cc1`, under “at 0.8 µM (top of the series)”, the normalized fluorogen binding was 0.124.
